Hits are enriched below; roughly 4.1% of the tested compounds scored in any of these assays.
MEKK2 mut-MEK5 – signal of MEK5 binding to mutant human MEKK2 PB1 domain; bead flow cytometry, Alexa488-MEK5 binding to MEKK2 mutant; percent response, % at 10 µM; hit rate 0.35% among 290,000; in the data active means percent response above about 24%, passing the limit was not always enough
MEKK2 WT-MEK5 – raises or lowers MEK5 binding to wildtype human MEKK2 PB1 domain; hit rate 1.1% among 290,000; Q9Y2U5; bead flow cytometry, Alexa488-MEK5 binding to MEKK2 WT; actives lie on both sides; AID 1531; binding response (% of control), % at 10 µM; in the data active means binding response below about 67% or above about 130%
T cruzi inh – T. cruzi replication inhibition; T. cruzi beta-gal in NIH3T3, luminescence, 90 h; inhibition, % (no concentration beside the values); AID 1885; hit rate 1.4% among 300,000;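 active means mean inhibition across valid replicates above about 55%, limit read from the data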;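 further: signal also drops with host cell toxicity which is not excluded here; higher percent means less beta-gal luminescence so fewer parasites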
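Assay system: NIH/3T3 fibroblasts plus reporter T. cruzi. Amount: NIH/3T3 cells, 5,000 per well. Buffer or medium: DMEM, 2% fetal bovine serum. Doses: compound pinned at 50 nL/well, DMSO. Schedule: ≥90 h infection period, 3 h prior cell attachment. Signal: luminescent β-galactosidase signal after 60 min lysis. Read-out: parasite load inhibition, %.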
MEKK3 PB1 HTS – raises or lowers MEK5 binding to the human MEKK3 PB1 domain; Q99759; AID 1529; bead-based flow cytometry, Alexa488-MEK5 binding to MEKK3; actives lie on both sides; 0 = blocked by unlabeled MEK5, 100 = vehicle; binding response (% of control), % at 10 µM; hit rate 1.4% among 290,000;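 active means binding response more than 3 SD above or below the average of its plate-row segment, actives on both sides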;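 further: Alexa488 bead fluorescence after subtracting the streptavidin-only scavenger bead signal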
Target sequence (Q99759 whole entry, looked up, the tested form may be a part): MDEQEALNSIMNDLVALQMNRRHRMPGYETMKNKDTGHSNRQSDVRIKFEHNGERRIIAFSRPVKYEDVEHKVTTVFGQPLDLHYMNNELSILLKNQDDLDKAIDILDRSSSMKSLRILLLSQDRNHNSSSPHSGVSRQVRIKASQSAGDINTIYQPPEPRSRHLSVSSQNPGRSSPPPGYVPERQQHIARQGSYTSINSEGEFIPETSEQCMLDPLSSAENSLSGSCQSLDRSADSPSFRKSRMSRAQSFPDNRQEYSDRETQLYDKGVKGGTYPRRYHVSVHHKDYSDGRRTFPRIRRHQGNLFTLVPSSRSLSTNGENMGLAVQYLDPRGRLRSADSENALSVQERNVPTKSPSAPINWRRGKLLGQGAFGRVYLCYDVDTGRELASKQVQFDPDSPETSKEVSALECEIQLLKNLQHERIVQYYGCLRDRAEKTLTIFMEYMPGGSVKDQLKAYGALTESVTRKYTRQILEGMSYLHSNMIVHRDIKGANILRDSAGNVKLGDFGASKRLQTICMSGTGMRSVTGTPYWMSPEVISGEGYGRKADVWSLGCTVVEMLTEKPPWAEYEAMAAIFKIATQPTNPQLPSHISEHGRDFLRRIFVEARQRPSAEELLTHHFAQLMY
HCV NS3 hel inh – inhibitors of Hepatitis C virus NS3 helicase; NS3 helicase DNA unwinding, Cy5 molecular beacon fluorescence; hit rate 0.56% among 290,000; inhibition, % at 10.9 µM;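 active means inhibition above the mean of all tested compounds plus 3 SD, set per campaign, cut at about 35% in these data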
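System: HCV NS3 helicase fragment; control set: DMSO and thioflavine S; technique: Cy5 fluorescence at 0 and 60 min, beacon hairpin quenching; reagent: beacon DNA duplex substrate plus ATP; replicates: singlicate; schedule: 1 h reaction at 25 °C, ATP-initiated; medium: MOPS buffer pH 6.5 with MgCl2, DTT, Tween20, BSA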
DNA FID counter-1 – counter-screen for HCV NS3 helicase inhibitors: DNA intercalator displacement; hit rate 0.17% among 290,000; inhibition, % at 7.9 µM; DNA fluorescent intercalator displacement, fluorescence; AID 1845;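 further: higher means more ethidium bromide displaced from hairpin DNA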
NS3 hel confirm – HCV NS3 helicase inhibition, confirmation assay; NS3 helicase DNA unwinding, Cy5 molecular beacon fluorescence; shares compounds with HCV NS3 hel inh; hit rate 31% among 1,600; inhibition, % at 10.9 µM; AID 1943;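 active means inhibition above the mean of all tested compounds plus 3 SD, cutoff set per campaign, cut at about 36% in these data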
DNA FID counter-2 – displaces DNA intercalator in HCV helicase counter-screen. inhibition, % at 7.9 µM. AID 1945. DNA fluorescent intercalator displacement, fluorescence. shares compounds with HCV NS3 hel inh. hit rate 4% among 1,600;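 further: higher means more displacement of ethidium bromide from the DNA hairpin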
FID counter DR – DNA intercalator displacement in dose response; shares compounds with HCV NS3 hel inh; fluorescent intercalator displacement from DNA, fluorescence; IC50, µM; 120 tested, under 10 active; AID 2172; call rule not given here
Each line names hits and unclear results; the compound was inactive in the other large screens (follow-up assays come after a bar, where shown). Unless noted, no stated cut-off is given here; in the data, active means inhibition above about 37%; inactive means the rest.

Cc1ccc(NC(=O)C(=O)NCC2OCCc3ccccc32)cc1 (stereo not drawn)	none
CC(/C=C1\SC(=S)N(C(C(=O)O)C(C)C)C1=O)=C\c1ccccc1 (stereo not drawn)	HCV NS3 hel inh 36 | NS3 hel confirm 68 | DNA FID counter-2 inactive
CC(=O)OCCc1[nH]c2ccccc2c1C	HCV NS3 hel inh 52.4 | NS3 hel confirm inactive | DNA FID counter-2 inactive
Cc1cccc(N(CC(N)=O)C2SC(=O)N(c3ccccc3)C2=O)c1 (stereo not drawn)	none
COc1cc(OC)c(-c2c3cc(O)c(=O)cc-3oc3cc(O)c(O)cc23)cc1OC	HCV NS3 hel inh 51 (no result: T cruzi inh) | NS3 hel confirm 86 | DNA FID counter-2 inactive
COc1ccc(/C=N/NC(=O)c2cccc(O)c2)cc1Cn1nc(C)c([N+](=O)[O-])c1C	none
O=C(O)c1cccnc1SCc1cccc(Br)c1	HCV NS3 hel inh 38 | NS3 hel confirm inactive | DNA FID counter-2 inactive
COc1cccc(C2CCCCN2Cc2nc(-c3ccc(C)o3)oc2C)c1 (stereo not drawn)	none
COc1ccc(CNC(=O)CNS(=O)(=O)c2cccs2)cc1	none
CN1CCN(Cc2cccc(Oc3ccccc3)c2)CC1	none
O=c1c(O)cccc2cc(O)c(O)c(O)c12	HCV NS3 hel inh 53 | NS3 hel confirm 108 | DNA FID counter-2 inactive
CCOC(=O)c1c(NC(=O)C2C3C=CC(C3)C2C(=O)O)sc2c1CCC(CC)C2 (stereo not drawn)	HCV NS3 hel inh 39.4 | NS3 hel confirm 83.6 | DNA FID counter-2 inactive
N#Cc1c(N2CCCCC2)nc(N)c2c(N)nc3c(c12)CC(CCl)O3 (stereo not drawn)	HCV NS3 hel inh 58 | NS3 hel confirm inactive | DNA FID counter-2 inactive
Cc1nn(Cc2ccc(Cl)c(Cl)c2)c(C)c1NC(=O)c1cc(-c2ccco2)on1	HCV NS3 hel inh 40 | NS3 hel confirm inactive | DNA FID counter-2 inactive
COc1ccccc1/C=C/C(=O)NCCc1ccccn1	none
Cc1nc(C(F)(F)F)c(C(=O)O)cc1-c1nc(-c2ccccc2)cs1	none
CCn1c(SCC(=O)c2ccc3c(c2)OCCO3)nnc1-c1ccco1	HCV NS3 hel inh 48 | NS3 hel confirm inactive | DNA FID counter-2 inactive
Clc1ccc(C2Nc3cccc4cccc(c34)N2)cc1	HCV NS3 hel inh 69 | NS3 hel confirm inactive | DNA FID counter-2 inactive
CCOCCCNC(=O)CN1CCN(c2ccc(F)cc2)CC1	none
CC(/C=C1\SC(=S)N(NS(=O)(=O)c2ccccc2)C1=O)=C\c1ccccc1	none
Cc1ccc(C(=O)NCCNC(=O)COc2ccc(C)c(C)c2)cn1	none
COc1ccccc1NC(=O)c1cc2cc(Br)ccc2cc1O	none | NS3 hel confirm 87.3 | DNA FID counter-2 inactive | FID counter DR inactive
CC(C)On1c(SCC(=O)N(C)C)nc2ccccc2c1=O	none
Oc1c(Cl)cc(CN2CCCCC2)c2cccnc12	HCV NS3 hel inh 37 | NS3 hel confirm inactive | DNA FID counter-2 inactive
CCOC(=O)C1C(=O)NC(c2ccccc2)=NC1c1ccc(O)c(OC)c1 (stereo not drawn)	HCV NS3 hel inh 56.2 | NS3 hel confirm inactive | DNA FID counter-2 inactive
NC(=S)N/N=C/c1ccc2cccc(OCc3ccccc3)c2n1	HCV NS3 hel inh 39 | NS3 hel confirm inactive | DNA FID counter-2 inactive
Cc1cc(C)c(C(=O)CSc2nnc(-c3ccccc3Br)o2)cc1C	HCV NS3 hel inh 39 | NS3 hel confirm inactive | DNA FID counter-2 inactive
O=C(O)CSc1cc(NS(=O)(=O)c2ccc(Br)cc2)c2ccccc2c1O	HCV NS3 hel inh 55.0 | NS3 hel confirm 70.2 | DNA FID counter-2 inactive
CCCCOCCCNC(=O)c1ccc2c(c1)OCO2	none
CNc1ccc(Br)cc(C(=O)/C=C/c2cccc(Cl)c2Cl)c1=O	HCV NS3 hel inh 37 (no result: T cruzi inh) | NS3 hel confirm 68 | DNA FID counter-2 inactive | FID counter DR inactive
